In ChEMBL document CHEMBL1137208, “2-(1-adamantyl)-4-(thio)chromenone-6-carboxylic acids: potent reversible inhibitors of human steroid sulfatase” (J Med Chem, 2004) one finds Ki and IC50 data, which are given here for 13 compounds.

Structures are written as SMILES.

In general, Ki refers to the equilibrium dissociation constant of an inhibitor or competing ligand from its target. Lower therefore signals a stronger hold on the target. Usually IC50 stands for the concentration that inhibits the measured activity by half. Higher therefore signals weaker potency.

Assay [1] deals with T1, Steryl-sulfatase (Homo sapiens, UniProt P08842).
T1 sequence (P08842 whole entry): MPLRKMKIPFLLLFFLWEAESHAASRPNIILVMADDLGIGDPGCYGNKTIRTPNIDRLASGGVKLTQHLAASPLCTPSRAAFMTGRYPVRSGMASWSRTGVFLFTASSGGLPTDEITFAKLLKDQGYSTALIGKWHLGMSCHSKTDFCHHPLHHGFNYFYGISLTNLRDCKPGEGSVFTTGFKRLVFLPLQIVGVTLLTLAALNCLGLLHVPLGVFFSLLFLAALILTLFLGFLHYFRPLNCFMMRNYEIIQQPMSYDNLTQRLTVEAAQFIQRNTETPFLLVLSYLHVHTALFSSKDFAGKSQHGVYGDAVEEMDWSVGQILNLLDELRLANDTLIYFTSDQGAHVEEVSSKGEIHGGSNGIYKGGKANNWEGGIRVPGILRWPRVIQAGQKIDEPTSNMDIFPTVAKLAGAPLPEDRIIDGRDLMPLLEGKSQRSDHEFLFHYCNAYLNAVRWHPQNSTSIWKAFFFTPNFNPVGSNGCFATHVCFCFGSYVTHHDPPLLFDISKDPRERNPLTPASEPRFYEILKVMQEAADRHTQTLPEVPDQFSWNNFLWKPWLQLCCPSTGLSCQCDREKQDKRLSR
As to the kind of experiment: Inhibitory activity against human steroid sulfatase. In outline:
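Highly purified human STS from stably transfected recombinant CHO cells (purity >95%). Substrate 0.5 mM 4-methylumbelliferyl sulfate, pH 7.5, 37 °C. 4-Methylumbelliferone formed was read by fluorescence after alkalization. Inhibitors were added at graded concentrations from ethanol stocks (final ethanol ≤2%). Ki came from turnover at several substrate and inhibitor levels, using a Hanes plot and a Km/Vmax vs I replot.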

Assay [2] has as its target T1, Steryl-sulfatase. Put plainly: Inhibitory activity against human steroid sulfatase over-expressed in CHO cells. In kind it is functional, cell-based. In outline:
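Live CHO cells stably expressing human STS, 30 000/well, adhered overnight in phenol red-free RPMI 1640 with 10% FCS. Cells were treated with graded inhibitor for 24 h. Medium was then replaced with the same concentrations plus 0.5 mM 4-MUS for 4 h at 37 °C. Supernatant was stopped at pH 10.4 and read at ex 355/em 460 nm. Signal was normalized to sulforhodamine B protein. Triplicates; IC50 is 50% inhibition.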

For the compound `O=C(O)c1ccc2oc(C34CC5CC(CC(C5)C3)C4)cc(=O)c2c1`, affinity in assay [1] was put at a Ki of 0.5 µM. Also, in assay [2], half-maximal inhibition (IC50) required 9.4 µM.
In assay [1], `O=C(O)C(=O)c1ccc2oc(C34CC5CC(CC(C5)C3)C4)cc(=O)c2c1` gave a Ki of 2.2 µM. For the same compound, inhibition in assay [2] was half-maximal at 12.3 µM (IC50).
Compound `NS(=O)(=O)Oc1ccc2sc(C34CC5CC(CC(C5)C3)C4)cc(=O)c2c1` showed a Ki in assay [1] of 0.21 µM. This compound also came in with an IC50 in assay [2] of 0.024 µM.
In assay [2], `C[C@]12CC[C@@H]3c4ccc(OS(N)(=O)=O)cc4CC[C@H]3[C@@H]1CCC2=O` [EMATE] yielded an IC50 of 0.02 µM.
Take `COC(=O)c1ccc2oc(C34CC5CC(CC(C5)C3)C4)cc(=O)c2c1`: the Ki in assay [1] is above 50 µM. Besides, the IC50 in assay [2] is above 30 µM.
On the same counts, the results for `O=C(O)c1ccc2sc(C34CC5CC(CC(C5)C3)C4)cc(=O)c2c1` are 0.53 µM and 0.18 µM.
On to `O=C(CO)c1ccc2oc(C34CC5CC(CC(C5)C3)C4)cc(=O)c2c1`, for which the affinity in assay [1] corresponds to a Ki of 3.2 µM. In assay [2], this compound gave an IC50 above 30 µM.
`NS(=O)(=O)Oc1ccc2oc(C34CC5CC(CC(C5)C3)C4)cc(=O)c2c1`: in assay [1], the affinity, expressed as Ki, was 0.19 µM. For the same compound, the IC50 in assay [2] turned out to be 0.026 µM.
Compound `O=C(O)Cc1ccc2oc(C34CC5CC(CC(C5)C3)C4)cc(=O)c2c1` gave a Ki in assay [1] above 50 µM. Besides, the IC50 in assay [2] is above 30 µM.
In turn, `NC(=O)c1ccc2oc(C34CC5CC(CC(C5)C3)C4)cc(=O)c2c1` came in with a Ki in assay [1] above 50 µM. Moreover, the IC50 in assay [2] was above 30 µM.
Regarding `O=Cc1ccc2oc(C34CC5CC(CC(C5)C3)C4)cc(=O)c2c1`, in assay [1], the Ki was above 20 µM. The compound also registered a concentration for half-maximal inhibition (IC50) in assay [2] above 30 µM.
As for `O=c1cc(C23CC4CC(CC(C4)C2)C3)oc2ccc(CO)cc12`, in assay [1], the affinity, expressed as Ki, was 32 µM. The IC50 in assay [2] is around 30 µM.
Taken in the same sequence, the figures for `N#Cc1ccc2sc(C34CC5CC(CC(C5)C3)C4)cc(=O)c2c1` were above 50 µM and above 30 µM.
